Measurements reported in ChEMBL document CHEMBL1137618, “Synthesis and structure-activity relationship studies of 3,6-diazabicyclo[3.2.0]heptanes as novel alpha4beta2 nicotinic acetylcholine receptor selective agonists” (J Med Chem, 2007).

What was measured:
[1] = Displacement of [3H]cytisine from neuronal nicotinic acetylcholine receptor in rat brain membrane; format: cell membranes
[2] = target: T1, Neuronal acetylcholine receptor; alpha3/beta4 (Homo sapiens, UniProt P30926+P32297); test: Agonist activity at recombinant human alpha-3-beta-4 nAChR expressed in HEK293 cells assessed as induction of calcium influx by FLIPR assay; format: functional, cell-based
[3] = target: T2, Neuronal acetylcholine receptor; alpha4/beta2 (Homo sapiens, UniProt P17787+P43681); test: Agonist activity at recombinant human alpha-4-beta-2 nAChR expressed in HEK293 cells assessed as induction of calcium influx by FLIPR assay relative to nicotine; format: functional, cell-based
How it was run: (§1)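 HEK-293 lines stably expressing human α4β2 or α3β4 nAChR, grown 24-48 h at 37 °C on poly-D-lysine in DMEM/10% FBS. Loaded with 2-4 µM Fluo-4 AM for ~0.75-1 h at room temperature in the dark, in NMDG Ringer pH 7.4. Serial log dilutions added, then peak calcium fluorescence read on FLIPR after buffer-blank subtraction.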

[4] = target: T2, Neuronal acetylcholine receptor; alpha4/beta2; test: Agonist activity at recombinant human alpha-4-beta-2 nAChR expressed in HEK293 cells assessed as induction of calcium influx by FLIPR assay; format: functional, cell-based
[5] = target: T1, Neuronal acetylcholine receptor; alpha3/beta4; test: Agonist activity at recombinant human alpha3beta4 nAChR expressed in HEK293 cells assessed as induction of calcium influx by FLIPR assay relative to nicotine; format: functional, cell-based; how it was run: as §1

T2 sequence (P17787 whole entry): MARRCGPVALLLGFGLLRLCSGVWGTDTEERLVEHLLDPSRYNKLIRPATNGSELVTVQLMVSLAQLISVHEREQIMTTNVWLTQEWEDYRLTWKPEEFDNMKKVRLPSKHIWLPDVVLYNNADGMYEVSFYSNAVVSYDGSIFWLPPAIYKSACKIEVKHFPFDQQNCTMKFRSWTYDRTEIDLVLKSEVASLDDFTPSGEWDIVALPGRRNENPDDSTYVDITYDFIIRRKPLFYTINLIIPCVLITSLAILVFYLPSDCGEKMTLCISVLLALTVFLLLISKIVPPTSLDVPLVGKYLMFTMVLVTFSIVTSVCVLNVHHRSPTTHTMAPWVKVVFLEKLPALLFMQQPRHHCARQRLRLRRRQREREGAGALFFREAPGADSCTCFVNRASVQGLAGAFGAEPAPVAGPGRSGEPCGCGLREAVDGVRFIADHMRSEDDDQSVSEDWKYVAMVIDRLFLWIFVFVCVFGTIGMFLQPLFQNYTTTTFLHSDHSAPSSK
T2 sequence (P43681 whole entry): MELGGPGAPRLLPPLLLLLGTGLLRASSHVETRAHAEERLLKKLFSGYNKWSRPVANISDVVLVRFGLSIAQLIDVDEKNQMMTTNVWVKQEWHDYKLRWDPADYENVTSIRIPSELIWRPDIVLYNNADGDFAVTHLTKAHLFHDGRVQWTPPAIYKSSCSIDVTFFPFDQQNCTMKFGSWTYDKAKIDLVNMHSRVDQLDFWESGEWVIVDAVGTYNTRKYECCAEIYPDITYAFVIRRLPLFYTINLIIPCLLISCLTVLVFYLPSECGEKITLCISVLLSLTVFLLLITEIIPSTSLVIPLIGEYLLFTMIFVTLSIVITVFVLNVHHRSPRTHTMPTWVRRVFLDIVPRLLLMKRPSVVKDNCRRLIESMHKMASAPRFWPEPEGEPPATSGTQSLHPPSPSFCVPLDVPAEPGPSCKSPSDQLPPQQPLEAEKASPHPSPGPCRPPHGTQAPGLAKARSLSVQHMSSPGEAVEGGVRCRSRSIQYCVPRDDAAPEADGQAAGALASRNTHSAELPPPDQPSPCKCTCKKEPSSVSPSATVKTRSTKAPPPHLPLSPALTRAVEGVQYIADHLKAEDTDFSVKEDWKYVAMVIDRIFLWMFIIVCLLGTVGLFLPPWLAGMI
T1 sequence (P30926 whole entry): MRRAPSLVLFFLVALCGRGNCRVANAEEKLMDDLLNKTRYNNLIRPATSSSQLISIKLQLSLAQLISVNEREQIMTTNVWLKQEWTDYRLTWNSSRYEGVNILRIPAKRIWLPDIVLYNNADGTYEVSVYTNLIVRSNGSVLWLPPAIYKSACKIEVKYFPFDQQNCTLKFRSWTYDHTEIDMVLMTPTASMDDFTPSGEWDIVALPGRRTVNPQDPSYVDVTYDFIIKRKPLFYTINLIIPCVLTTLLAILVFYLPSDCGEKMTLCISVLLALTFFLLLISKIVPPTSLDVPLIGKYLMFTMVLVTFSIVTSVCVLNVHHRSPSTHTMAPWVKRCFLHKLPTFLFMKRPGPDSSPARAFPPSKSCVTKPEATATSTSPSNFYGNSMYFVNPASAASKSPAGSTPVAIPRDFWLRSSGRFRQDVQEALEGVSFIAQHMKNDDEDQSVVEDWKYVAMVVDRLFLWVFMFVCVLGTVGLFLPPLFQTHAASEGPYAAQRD
T1 sequence (P32297 whole entry): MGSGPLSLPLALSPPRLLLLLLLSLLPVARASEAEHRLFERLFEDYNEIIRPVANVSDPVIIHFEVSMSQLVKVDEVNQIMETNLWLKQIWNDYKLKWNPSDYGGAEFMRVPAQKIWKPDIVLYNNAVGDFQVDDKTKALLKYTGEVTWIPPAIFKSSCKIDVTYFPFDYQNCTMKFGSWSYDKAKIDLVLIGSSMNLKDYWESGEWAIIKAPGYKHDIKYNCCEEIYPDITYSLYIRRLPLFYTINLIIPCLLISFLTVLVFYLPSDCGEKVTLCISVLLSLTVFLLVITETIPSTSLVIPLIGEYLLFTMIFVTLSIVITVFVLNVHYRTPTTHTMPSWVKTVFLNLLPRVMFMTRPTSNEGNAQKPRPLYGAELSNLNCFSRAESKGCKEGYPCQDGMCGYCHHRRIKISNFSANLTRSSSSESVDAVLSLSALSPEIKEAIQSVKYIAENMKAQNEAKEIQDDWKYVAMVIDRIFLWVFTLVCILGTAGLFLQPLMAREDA

SMILES	Ki [1] [nM]	Log Ki [1]	EC50 ([2]; read-out: EC50) [nM]	Activity [3] [%]	EC50 ([4]; read-out: EC50) [nM]	EC50 ([4]; read-out: Log EC50 (converted)) [nM]	Activity [5] [%]	EC50 ([2]; read-out: Log EC50 (converted)) [nM]
Clc1cc(N2C[C@H]3CNC[C@H]32)cnc1Cl	0.3	-9.55	1000	117	300	263	92	–
Cc1cc(N2C[C@H]3CNC[C@H]32)cnc1C	8	-8.1	4200	85	2100	–	86	–
Cc1cncc(N2C[C@@H]3CN[C@@H]3C2)c1	2.5	-8.61	8000	76	39900	30900	74	33100
COc1cc(N2C[C@H]3CN[C@H]3C2)cnc1Br	0.07	-10.15	100	159	200	148	113	–
c1cncc(N2C[C@@H]3CNC[C@@H]32)c1	0.7	-9.15	9700	101	2800	2690	97	–
COc1cncc(N2C[C@@H]3CN[C@@H]3C2)c1	3	-8.52	48100	55	15800	13200	44	46800
COc1cc(N2C[C@H]3CNC[C@H]32)cnc1Br	0.2	-9.68	1800	118	900	–	94	–
COc1cncc(N2C[C@H]3CN[C@H]3C2)c1	0.1	-9.96	1000	130	1000	–	99	–
c1cncc(N2C[C@H]3CN[C@H]3C2)c1	0.1	-9.96	6000	181	300	–	119	603
N#Cc1cncc(N2C[C@@H]3CNC[C@@H]32)c1	0.9	-9.07	13700	34	11400	9120	47	12300
N#Cc1cc(N2C[C@H]3CNC[C@H]32)cnc1Br	0.3	-9.6	2000	100	400	324	95	–
N#Cc1cc(N2C[C@@H]3CN[C@@H]3C2)cnc1Br	0.3	-9.51	600	146	800	–	91	–
c1cncc(N2C[C@H]3CNC[C@H]32)c1	1.3	-8.88	2940	116	1900	1820	62	29500
Clc1cc(N2C[C@@H]3CNC[C@@H]32)cnc1Cl	1.2	-8.93	2600	110	900	–	87	–
Clc1ccc(N2C[C@H]3CNC[C@H]32)cn1	1.2	-8.91	1100	127	600	537	104	–
Cc1cncc(N2C[C@@H]3CNC[C@@H]32)c1	1.1	-8.94	16900	68	10400	–	74	–
Brc1cncc(N2C[C@@H]3CN[C@@H]3C2)c1	1.4	-8.84	9100	53	6500	6170	68	–
COc1cc(N2C[C@@H]3CN[C@@H]3C2)cnc1Br	1.9	-8.71	4000	64	2200	–	72	–
Clc1ccc(N2C[C@@H]3CN[C@@H]3C2)cn1	0.6	-9.24	400	162	200	162	110	–
N#Cc1cncc(N2C[C@H]3CN[C@H]3C2)c1	0.1	-9.92	300	123	600	417	102	–
Clc1cncc(N2C[C@H]3CNC[C@H]32)c1	3	-8.53	23000	88	8100	7240	81	–
Cc1ncc(N2C[C@H]3CNC[C@H]32)cc1C#N	1.1	-8.95	2100	128	3900	3800	96	–
C#Cc1cncc(N2C[C@@H]3CNC[C@@H]32)c1	0.6	-9.21	33200	45	20400	13500	33	13200
c1cncc(N2C[C@@H]3CN[C@@H]3C2)c1	1.2	-8.92	6100	122	1600	–	90	–
Clc1cc(N2C[C@@H]3CN[C@@H]3C2)cnc1Br	0.2	-9.62	600	108	400	–	92	–
Cc1cc(N2C[C@@H]3CN[C@@H]3C2)cnc1C	2.2	-8.65	3300	76	1200	–	85	–
Clc1cc(N2C[C@H]3CN[C@H]3C2)cnc1Cl	0.04	-10.4	50	162	400	41.7	98	–
Clc1ccc(N2C[C@H]3CN[C@H]3C2)cn1	0.2	-9.77	400	126	30	24.5	105	34.7
